# Screening data (PubChem)
# Only some compounds are listed: those with a hit (about 4.1% of all), similar ones and a draw of the others.
# KCNQ1 inh: inhibitors of human KCNQ1 channel, primary screen, cell-based, thallium flux, high-throughput | B-score at 10 µM | AID 2642, 2010 | 310,000 compounds, 1.3% hits | Potassium voltage-gated channel subfamily KQT member 1 (Homo sapiens), P51787 | CHO-K1 KCNQ1, FluxOR thallium flux fluorescence; stronger effect = higher value;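 active means compounds whose thallium flux B-score, printed positive for inhibition, exceeds three library SD while starting fluorescence stays within three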;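 further: channel opened by potassium depolarization with thallium stimulus after 20 min compound exposure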
# KCNK9 inh: KCNK9 potassium channel inhibitors, primary screen, HEK293 cells, thallium flux; Potassium channel subfamily K member 9 (Homo sapiens), Q9NPC2; FluxOR thallium flux fluorescence; stronger effect = lower value; B-score at 10 µM; 310,000 compounds, 1.2% hits;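 active means ratio B-score over 3 SD below the library mean, with starting fluorescence within 5 SD of its mean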;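 further: negative B-score means less thallium flux so channel inhibition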
# KCNK3 inh: human KCNK3 channel inhibitors, primary screen, CHO cells, FluxOR thallium flux, B-score; FluxOR fluorescence; stronger effect = lower value; 340,000 compounds, 0.84% hits; B-score at 10 µM;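 active means B-score under library mean minus 4 SD, starting fluorescence ratio at most library mean plus 5 SD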;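 further: more negative B-score means stronger inhibition of thallium flux through KCNK3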
# Target sequence (O14649 whole entry, looked up): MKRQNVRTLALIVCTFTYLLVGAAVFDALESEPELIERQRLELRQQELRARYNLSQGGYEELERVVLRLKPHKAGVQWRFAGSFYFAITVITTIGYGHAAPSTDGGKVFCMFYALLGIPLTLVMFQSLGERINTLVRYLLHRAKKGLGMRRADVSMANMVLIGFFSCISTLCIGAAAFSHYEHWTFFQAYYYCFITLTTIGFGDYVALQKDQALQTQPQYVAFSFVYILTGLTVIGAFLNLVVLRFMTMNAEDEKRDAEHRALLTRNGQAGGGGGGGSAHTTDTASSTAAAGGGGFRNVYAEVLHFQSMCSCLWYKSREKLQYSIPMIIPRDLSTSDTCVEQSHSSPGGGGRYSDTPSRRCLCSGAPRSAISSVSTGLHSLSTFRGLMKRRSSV
# KCNQ1 act: potentiators or activators of KCNQ1 channel, primary screen, cell-based, thallium flux, high-throughput; Potassium voltage-gated channel subfamily KQT member 1 (Homo sapiens), P51787; CHO-K1 KCNQ1, thallium flux FluxOR fluorescence; stronger effect = higher value; B-score at 10 µM; 310,000 compounds, 0.35% hits;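 active means fluorescence ratio B-score, a plate-corrected score, at least three library SD, with initial intensity B-score within 5 SD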
#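 System: CHO-K1 cells stably expressing KCNQ1 / Medium: assay buffer for compound exposure, DMSO matched across wells / Reagent: thallium- and potassium-containing depolarizing buffer / Compound: one concentration, matched DMSO / Incubation: 20 min compound pretreatment at room temperature / Measured by: kinetic FluxOR fluorescence, 10 s baseline plus 110 s post-stimulus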
# hERG rescue: hERG rescue from dofetilide block, primary screen, cell-based, CHO-hERG, FluxOR thallium flux, dofetilide IC70; Voltage-gated inwardly rectifying potassium channel KCNH2 (Homo sapiens), Q12809; dofetilide IC70 present; activation (rescue from dofetilide block), less the hit threshold, % at 10 µM; 310,000 compounds, 0.51% hits; AID 1511, 2009;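 active means activation above the mean of controls blocked by dofetilide plus 5 SD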;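 further: thallium influx through hERG after potassium depolarization seen as dye fluorescence rise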
# Cl transport mod: KCC2 cotransporter modulators, thallium flux, primary screen, cell-based, HEK293 KCC2, FluoZin-2 fluorescence, MLSMR; 190,000 compounds, 2.2% hits; KCC2 cells, thallium flux FluoZin-2 fluorescence; B-score of Tl+ flux slope (higher = more flux/activation; lower = inhibition) at 10 µM; Solute carrier family 12 member 5 (Homo sapiens), Q9H2X9;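 active means thallium flux slope and its plate-corrected score both differing from the plate sample mean at a set confidence after two filtering rounds, in either direction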;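 further: slope of fluorescence scaled to starting intensity during 10 to 20 s after thallium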
# Active calls of the source: *; i = inactive; nt = no result shown.
SMILES,KCNQ1 inh,KCNK9 inh,KCNK3 inh,KCNQ1 act,hERG rescue,Cl transport mod
Cc1cc(C)cc(NC(=O)NCc2c(-c3ccccc3)noc2C)c1,i,i,i,i,-10,-0.92
O=C(N/N=C/c1ccc2cccc(OCc3ccccc3)c2n1)c1ccc(Br)cc1,i,i,i,i,11*,11*
COc1cc2c(cc1OC)CN(C(=O)c1nn(Cc3ccccc3)c(=O)c3ccccc13)CC2,nt,nt,-9.3*,nt,nt,nt
O=C(c1ccc(-c2ccccc2Cl)o1)N1CCCCCCC1,nt,nt,i,nt,nt,nt
O=C(N/N=C/c1ccc(-c2cccc(C(F)(F)F)c2)o1)c1ccccc1Br,i,i,i,i,-2,nt
C[C@H](NC(=O)c1ncn(Cc2ccccc2)c1C(=O)N[C@@H](C)c1ccccc1)c1ccccc1,nt,nt,i,nt,nt,nt
Cc1cc(C)n(-c2nc3ccccc3nc2Nc2ccc3c(c2)OCO3)n1,i,-7.3*,i,i,-14,-0.27
CCOC(=O)CNC(=O)CSc1ncnc2c1cnn2-c1ccc(C)cc1,i,i,i,i,0,0.086
Cc1nn(-c2ccccc2)c(N2CCCC2)c1/C=N/NC(=O)c1cc2ccccc2cc1O,11*,i,i,i,-26,-1.4
COc1ccc(CNC(=O)C/C(C)=N/NC(=O)c2ccc(OC)cc2OC)cc1,i,i,i,i,-5,nt
CCOc1cc2c(cc1/C=C/c1noc(C)c1[N+](=O)[O-])OC(C)C2 (stereo not given),7*,i,i,i,-9,nt
COc1ccc(C(=O)N/C(=C/c2cccnc2)C(=O)N2CCN(C)CC2)cc1OC,i,i,i,i,-4,nt
CC(Oc1ccc2ccc(=O)oc2c1)C(=O)NC1CC(C)(C)NC(C)(C)C1 (stereo not given),i,i,i,i,-10,nt
O=C(Nc1ccc(C(=O)Oc2ccccc2)c(O)c1)c1ccccc1,i,-7.2*,i,i,-1,-0.12
O=C(NC(=S)Nn1cnc2c(cnn2-c2ccccc2)c1=O)c1ccc(Cl)cc1,i,i,i,i,-4,-1.6
C/C(=N\NC(=O)c1ccc(-n2cnnn2)cc1)c1ccc(C)cc1,nt,nt,i,nt,nt,nt
CCc1c(C)sc(NC(=O)CN2CCN(C(=O)c3ccco3)CC2)c1C(=O)OC,i,i,i,22*,1,nt
COC(=O)[C@@]12CCCN1[C@H](c1ccc(-c3cccc(Cl)c3)cc1)[C@H]1C(=O)N(C)C(=O)[C@H]12,i,-7.1*,i,i,-15,nt
CCOC(=O)c1sc(NC(=O)CN2C(=O)C3CC=CCC3C2=O)nc1C (stereo not given),nt,nt,i,nt,nt,nt
O=C(NC1CCCCC1)N(Cc1ccccc1)Cc1ccco1,i,i,i,i,-10,nt
S=c1nc(COc2ccccc2)[nH]c2ccccc12,i,i,i,92*,76*,nt
C=CCN(c1ccccc1)S(=O)(=O)c1cccc(C(=O)Nc2ccc(N3CCOCC3)cc2)c1,nt,nt,i,nt,nt,nt
COc1cccc(C(=O)NNC(=O)C(=O)Nc2ccc(C)cc2)c1,i,i,i,37*,27*,nt
